Published values gathered from unrelated publications.
Each line is one published result; the experiments were not run side by side.
Target: Mitogen-activated protein kinase 1 (MAPK1, Homo sapiens, UniProt P28482)

| Compound | test | setting | endpoint | value |
| --- | --- | --- | --- | --- |
| O=C1C=C(Nc2ccc(OCc3cn(Cc4ccccc4)nn3)cc2)C(=O)c2ccccc21 | enzyme activity, inhibitor, radiometric | 10 µM | inhibition | 18% |
| C#Cc1cc(-c2cc(Nc3nc(N[C@@H](C)c4ccc(F)cn4)ncc3Cl)n[nH]2)ccc1C=O | enzyme activity, inhibitor | 0.2 µM | inhibition | 10.4% |
| Cc1cc(O)c(-c2ccc([C@@H](C)CN(C)C)cc2)c2c1[nH]c(=O)c1sccc12 | enzyme activity, inhibitor | 0.1 µM | inhibition | 6.8% |
| CC#CC(=O)N1CCC[C@H]1c1nc(-c2ccc(C(=O)Nc3ccccn3)cc2)c2c(N)nccn12 | enzyme activity, inhibitor | 1 µM | inhibition | 3% |
| C[C@H]1CC[C@H](n2c3cnccc3c3cnc(Nc4ccc5c(n4)CCN(C(=O)CO)C5)nc32)CC1 | cell-free assay | 1 µM | remaining signal | 100% |
| COc1ccc2oc(-c3ccc4nc(N)oc4c3)c/c(=N\c3ccccc3NC(=O)CCN)c2c1 | binding | 1 µM | remaining binding | 97% |
| C=CC(=O)N1CCC([C@@H]2CCNc3c(C(N)=O)c(-c4ccc(Oc5ccccc5)cc4)nn32)CC1 | enzyme activity, inhibitor | 1 µM | inhibition | 10% |
| CCCCC(=O)Nc1ccc(-c2ccc3ncn(CCC)c(=O)c3c2)cn1 | binding, competition with immobilised ligand | 0.5 µM | remaining binding | 89% |
| COc1ccc2[nH]c3c4[nH]c5ccc(OC)cc5c4c4c(c3c2c1)C(=O)NC4=O | binding | 1 µM | remaining binding | 76% |
